Measured values published in ChEMBL document CHEMBL1143957, “Inhibitory property of the Piper betel phenolics against photosensitization-induced biological damages” (Bioorg Med Chem, 2008).

What was measured:
Liver [1] = experiment: Protection against 30 mins photoirradiation-induced lipid peroxidation damage in rat liver mitochondria assessed as prevention of TBARS formation at 180 uM; assay type: functional
Summary of the method: (§1)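 Rat liver mitochondria (0.5 mg protein/mL final) with methylene blue (50 µg/mL) and test agent in KH₂PO₄–KOH buffer pH 7.4, held at 37 °C and irradiated 30 min with a 100 W tungsten lamp (32.45 W m⁻²). TBARS were measured after 15 min boiling with TBA/TCA/EDTA/HCl reagent, centrifugation and A532 against a malonaldehyde standard. Unirradiated endogenous TBARS were subtracted. Results are % protection, mean ± SEM, n = 5.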

Liver [2] = experiment: Protection against 30 mins photoirradiation-induced lipid peroxidation damage in rat liver mitochondria assessed as prevention of TBARS formation at 30 uM; assay type: functional; summary of the method: as §1
Liver [3] = experiment: Protection against 30 mins photoirradiation-induced lipid peroxidation damage in rat liver mitochondria assessed as prevention of TBARS formation at 60 uM; assay type: functional; summary of the method: as §1
Liver [4] = experiment: Protection against 30 mins photoirradiation-induced damage in rat liver mitochondria assessed as reduction of lipid hydroperoxide formation at 180 uM; assay type: functional; parameters: scale not given: the % may be the effect or the level left
Summary of the method: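 Lipid hydroperoxide read-out: mitochondrial protein (0.5 mg/mL) plus methylene blue (50 µg/mL) with test agent at 180 µM added before a 30 min photo-irradiation. LOOH was quantified as absorbance at 560 nm. Mean ± SEM, n = 5.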

Liver [5] = experiment: Protection against 30 mins photoirradiation-induced lipid peroxidation damage in rat liver mitochondria assessed as prevention of TBARS formation at 2 mM; assay type: functional; summary of the method: as §1
Liver [6] = experiment: Protection against photoirradiation-induced lipid peroxidation damage in rat liver mitochondria at 10 mM; assay type: functional; summary of the method: as §1
Liver [7] = experiment: Protection against photoirradiation-induced lipid peroxidation damage in rat liver mitochondria at 100 mM; assay type: functional; summary of the method: as §1
L929 [8] = experiment: Prevention of 15 mins photoirradiation-induced damage in mouse L929 cells assessed as survival at 5 uM by MTT assay; assay type: functional; conditions: L929, light or radiation study, 0.25 h, read-out: Survival
L929 [9] = experiment: Prevention of 5 mins photoirradiation-induced damage in mouse L929 cells assessed as survival at 5 uM by MTT assay; assay type: functional; conditions: L929, light or radiation study, read-out: Survival
L929 [10] = experiment: Prevention of 15 mins photoirradiation-induced damage in mouse L929 cells assessed as survival at 9 uM by MTT assay; assay type: functional; conditions: L929, light or radiation study, 0.25 h, read-out: Activity
Summary of the method: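 L929 mouse fibroblasts (RPMI 1640, 10% heat-inactivated FCS, 37 °C, 5% CO₂) were seeded at 2 × 10⁴ cells/well, preincubated with test agent in serum-free RPMI for 2 h, then given methylene blue (9 or 18 µM) in PBS for 2 h. Cells were washed and exposed to a 100 W tungsten lamp at room temperature for 0–15 min, then grown in 10% FCS RPMI for 72 h. Viability was measured by MTT (0.5 mg/mL, 4 h), SDS lysis and A550; n = 5.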

[11] = Cytotoxicity against mouse L929 cells assessed as survival at 5 uM after 20 hrs by MTT method relative to control; assay type: cell-based; conditions: read-out: Survival
[12] = Cytotoxicity against mouse L929 cells assessed as survival at 10 uM after 20 hrs by MTT method relative to control; assay type: cell-based; conditions: read-out: Survival
L929 [13] = experiment: Prevention of 10 mins photoirradiation-induced damage in mouse L929 cells assessed as survival at 5 uM by MTT assay; assay type: functional; conditions: L929, light or radiation study, read-out: Survival
L929 [14] = experiment: Prevention of 15 mins photoirradiation-induced damage in mouse L929 cells assessed as survival at 10 uM by MTT assay; assay type: functional; conditions: L929, light or radiation study, 0.25 h, read-out: Survival
L929 [15] = experiment: Prevention of 10 mins photoirradiation-induced damage in mouse L929 cells assessed as survival at 10 uM by MTT assay; assay type: functional; conditions: L929, light or radiation study, read-out: Survival
[16] = Cytotoxicity against mouse L929 cells assessed as survival at 20 uM after 20 hrs by MTT method relative to control; assay type: cell-based; conditions: read-out: Survival
L929 [17] = experiment: Prevention of 5 mins photoirradiation-induced damage in mouse L929 cells assessed as survival at 10 uM by MTT assay; assay type: functional; conditions: L929, light or radiation study, read-out: Survival
L929 [18] = experiment: Prevention of 15 mins photoirradiation-induced damage in mouse L929 cells assessed as survival at 18 uM by MTT assay; assay type: functional; conditions: L929, light or radiation study, 0.25 h, read-out: Survival
L929 [19] = experiment: Prevention of 10 mins photoirradiation-induced damage in mouse L929 cells assessed as survival at 18 uM by MTT assay; assay type: functional; conditions: L929, light or radiation study, read-out: Survival
[20] = Cytotoxicity against mouse L929 cells assessed as survival at 9 uM after 20 hrs by MTT method relative to control; assay type: cell-based; conditions: read-out: Survival
[21] = Cytotoxicity against mouse L929 cells assessed as survival at 18 uM after 20 hrs by MTT method relative to control; assay type: cell-based; conditions: read-out: Survival
L929 [22] = experiment: Prevention of 5 mins photoirradiation-induced damage in mouse L929 cells assessed as survival at 18 uM by MTT assay; assay type: functional; conditions: L929, light or radiation study, read-out: Survival

C=CCc1ccc(OC)c(O)c1
Activity (Liver [1]): 72% | Activity (Liver [2]): 22% | Activity (Liver [3]): 40% | Activity (Liver [4]): 61.5%

COc1cc(C=O)ccc1O
Activity (Liver [5]): 34%

N[C@@H](CCC(=O)N[C@@H](CS)C(=O)NCC(=O)O)C(=O)O
Activity (Liver [6]): 35.6%

O=C1O[C@H]([C@@H](O)CO)C(O)=C1O
Activity (Liver [6]): 25.7%

OC[C@@H](O)[C@@H](O)[C@H](O)[C@H](O)CO
Activity (Liver [7]): 20.1%

C=CCc1ccc(O)c(O)c1 [HYDROXYCHAVICOL]
viability at 5 µM (L929 [8]): 85.4% | viability at 5 µM (L929 [9]): 89.1% | viability at 9 µM (L929 [10]): 6% | viability at 20 h, 5 µM [11]: 96.2% | viability at 20 h, 10 µM [12]: 96.5% | Activity (Liver [1]): 86% | viability at 5 µM (L929 [13]): 88.3% | viability at 10 µM (L929 [14]): 82.9% | Activity (Liver [2]): 32% | viability at 10 µM (L929 [15]): 92.2% | viability at 20 h, 20 µM [16]: 75.7% | Activity (Liver [3]): 48% | viability at 10 µM (L929 [17]): 94.2% | Activity (Liver [4]): 87%

CN(C)c1ccc2nc3ccc(N(C)C)cc3[s+]c2c1 [METHYLENE BLUE ANHYDROUS]
viability at 9 µM (L929 [10]): 14% | viability at 18 µM (L929 [18]): 48.9% | viability at 18 µM (L929 [19]): 64.4% | viability at 20 h, 9 µM [20]: 102% | viability at 20 h, 18 µM [21]: 95.3% | viability at 18 µM (L929 [22]): 67.6%
